ChEMBL document CHEMBL1122242, “Phenylenebis(oxy)bis[2,2-dimethylpentanoic acid]s: agents that elevate high-density lipoproteins” (1983)

Columns and labels:
Format in all cases: functional
Rattus norvegicus [1] = species: Rattus norvegicus; test: Hypolipidemic effects(liver weight) in male rats
Outline: (§1)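 Male rats, 10 per group, fed 7 days on chow with 10% fat (5.5% added peanut oil), 1.5% cholesterol and 0.1% cholic acid. Oral gavage on days 4-7 in 4% acacia, usually 50 mg/kg daily. Fasted overnight, killed day 8, atrial blood into EDTA. Plasma cholesterol, TG and HDL cholesterol (after MnCl2/heparin precipitation) by Autoanalyzer. % change vs controls, Student's t test.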

Rattus norvegicus [2] = test: Hypolipidemic effects (low-density lipoprotein (LDL) cholesterol) in male rats; Compound was screening orally at 50 mg/Kg; outline: as §1
Rattus norvegicus [3] = species: Rattus norvegicus; test: Hypolipidemic effects(plasma TG) in male rats; outline: as §1
Rattus norvegicus [4] = species: Rattus norvegicus; test: Hypolipidemic effects(plasma cholesterol) in male rats; outline: as §1
Rattus norvegicus [5] = test: Hypolipidemic effects (high-density lipoprotein (HDL) cholesterol) in male rats; Compound was screening orally at 50 mg/Kg; outline: as §1

Structure (SMILES) | Change (Rattus norvegicus [1]) | Change (Rattus norvegicus [2]) | Change (Rattus norvegicus [3]) | Change (Rattus norvegicus [4]) | Change (Rattus norvegicus [5])
COC(=O)C(C)(C)CCCOc1cc(OCCCC(C)(C)C(=O)OC)c(C(C)(C)C)cc1C(C)(C)C | 0% | 0% | 0% | 0% | 0%
CC(C)(CCCOc1ccc(OCCCC(C)(C)C(=O)O)c(C(O)c2ccccc2)c1)C(=O)O (configuration not stated) | 16% | -42% | 27% | -17% | 410%
COC(=O)C(C)(C)CCCOc1cc(OCCCC(C)(C)C(=O)OC)c(Cl)cc1Cl | 0% | 0% | 0% | 0% | 0%
COC(=O)C(C)(C)CCCOc1cccc(OCCCC(C)(C)C(=O)OC)c1NC(C)=O | 0% | 0% | 0% | 0% | 0%
CC(C)(CCCOc1ccc(-c2ccc(OCCCC(C)(C)C(=O)O)cc2)cc1)C(=O)O | 15% |  | 0% | -30% | 138%
COC(=O)C(C)(C)CCCOc1cc(C(C)(C)C)c(OCCCC(C)(C)C(=O)OC)cc1C(C)(C)C | 0% |  | -15% | 0% | 0%
COC(=O)C(C)(C)CCCOc1ccc(OCCCC(C)(C)C(=O)OC)c(C#N)c1C#N | 0% | 0% | 0% | 0% | 0%
CC(C)(CCCOc1ccc(S(=O)(=O)c2ccc(OCCCC(C)(C)C(=O)O)cc2)cc1)C(=O)O | 10% | 0% | 0% | 0% | 26%
COC(=O)c1c(OCCCC(C)(C)C(=O)OC)cccc1OCCCC(C)(C)C(=O)OC | 0% | 0% | 0% | 0% | 21%
CC(C)(CCCCOc1ccc(OCCCCC(C)(C)C(=O)O)c(-c2ccccc2)c1)C(=O)O | 8% | -53% | 0% | -49% | 51%
COC(=O)C(C)(C)CCCOc1ccc(OCCCC(C)(C)C(=O)OC)c(/C=N/N=C(\N)S)c1 | 0% | 0% | 0% | 0% | 0%
CC(C)(CCCOc1cccc(OCCCC(C)(C)C(=O)O)c1)C(=O)O | 17% |  | 0% | -52% | 294%
COC(=O)C(C)(C)CCCOc1ccc(Cl)c(OCCCC(C)(C)C(=O)OC)c1 | 8% | 80% | 0% | -42% | 37%
C/C=C/c1cc(OCCCC(C)(C)C(=O)OC)ccc1OCCCC(C)(C)C(=O)OC | 29% | -66% | -31% | -39% | 268%
CC(C)(CCCOc1ccc(OCCCC(C)(C)C(=O)O)c(-c2ccc(Cl)cc2Cl)c1)C(=O)O | 0% | -54% | -20% | -45% | 64%
CCC(O)c1cc(OCCCC(C)(C)C(=O)O)ccc1OCCCC(C)(C)C(=O)O (configuration not stated) | 34% | -62% | 0% | 0% | 947%
COC(=O)C(C)(C)CCCOc1ccc(C=O)c(OCCCC(C)(C)C(=O)OC)c1 | 11% | -30% | 0% | -18% | 79%

Structure (SMILES) | Change (Rattus norvegicus [1]) | Change (Rattus norvegicus [2]) | Change (Rattus norvegicus [3]) | Change (Rattus norvegicus [4]) | Change (Rattus norvegicus [5])
COC(=O)C(C)(C)CCCOc1ccccc1OCCCC(C)(C)C(=O)OC | 0% |  | -30% | -40% | 0%
CC(C)(CCCOc1ccc(OCCCC(C)(C)C(=O)O)c(-c2ccccc2Cl)c1)C(=O)O | 23% | -38% | 38% | 0% | 480%
COc1ccc(-c2cc(OCCCC(C)(C)C(=O)O)ccc2OCCCC(C)(C)C(=O)O)cc1 | 0% | -38% | -30% | -30% | 52%
COC(=O)C(C)(C)CCCOc1ccc(OCCCC(C)(C)C(=O)OC)c(-c2nnco2)c1 | 11% | -33% | 0% | -26% | 31%
COC(=O)C(C)(C)CCCOc1cccc(OCCCC(C)(C)C(=O)OC)c1C | 33% |  | -15% | -37% | 385%
CC(C)(CCCOc1ccc(OCCCC(C)(C)C(=O)Oc2ccc(C(C)(C)C)cc2)cc1)C(=O)Oc1ccc(C(C)(C)C)cc1 | 0% | 0% | 0% | 0% | 0%
COC(=O)C(C)(C)CCCOc1cc(C)c(OCCCC(C)(C)C(=O)OC)cc1C | 14% | -64% | 27% | -30% | 688%
CCCCCCCCCCCCc1ccc(OCCCC(C)(C)C(=O)O)cc1OCCCC(C)(C)C(=O)O | 0% | -12% | 0% | 0% | 0%
Cc1cc(OCCCC(C)(C)C(=O)O)c(C)c(C)c1OCCCC(C)(C)C(=O)O | 21% |  | 42% | -37% | 165%
CC(C)(CCCOc1ccc(OCCCC(C)(C)C(=O)OCc2cccnc2)c(-c2ccccc2)c1)C(=O)OCc1cccnc1 | 19% | 0% | 0% | 63% | 594%
COC(=O)C(C)(C)CCCOc1cc(C)cc(OCCCC(C)(C)C(=O)OC)c1 | 18% |  | -53% | -62% | 262%
CCOC(=O)C(C)(C)CCCOc1ccc(OCCCC(C)(C)C(=O)OCC)c(-c2ccccc2)c1 | 20% | -18% | 0% | 43% | 536%
COC(=O)C(C)(C)CCCOc1ccc(C(C)(C)c2ccc(OCCCC(C)(C)C(=O)OC)cc2)cc1 | 0% | 0% | 0% | 0% | 0%
COC(=O)C(C)(C)CCCOc1ccc(OCCCC(C)(C)C(=O)OC)c(C2CCCCC2)c1 | 6% | -54% | -24% | -49% | 35%
COC(=O)c1ccc(OCCCC(C)(C)C(=O)OC)cc1OCCCC(C)(C)C(=O)OC | 0% | 0% | 0% | 0% | 0%
CC(C)(CCCOc1ccc(Sc2ccc(OCCCC(C)(C)C(=O)O)cc2)cc1)C(=O)O | 0% |  | 20% | -35% | 0%
COC(=O)C(C)(C)CCCOc1ccc(OCCCC(C)(C)C(=O)OC)c(C(C)=O)c1 | 21% | -39% | 20% | 0% | 381%
